The values that follow come from ChEMBL document CHEMBL5154683, “A 5-FU Precursor Designed to Evade Anabolic and Catabolic Drug Pathways and Activated by Pd Chemistry In Vitro and In Vivo” (J Med Chem, 2022).

Data set [1] can be described thus: Prodrug conversion in rat liver S9 fraction assessed as DH5FU metabolite formation at 1.6 mM incubated for 1 hr in presence of NADPH by 19F-NMR based analysis. The format is ADME, subcellular. As to conditions: s9, 1 h, 1600 µM. A digest of the protocol: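 Compound added as 150 mM stock in DMSO-d₆, preincubated 5 min at 37 °C with enzyme mixture, then NADPH added (1 mM) and incubated 1 h at 37 °C, 600 rpm; controls without NADPH and without enzymes. Stopped with EtOAc, dried under N₂, redissolved in DMSO-d₆, DH5FU detected by ¹⁹F NMR vs authentic sample.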

Data set [2] relates to HCT-116. The data set is described as follows: Antiproliferative activity against human HCT-116 cells assessed as increase in cytotoxicity at 1 uM incubated for 5 days in presence of Pd-resin by PrestoBlue dye based assay. The format is functional, cell-based. Particulars: time 5.0 day.
Data set [3] concerns HCT-116. The experiment in a line: Antiproliferative activity against human HCT-116 cells assessed as reduction in cell viability at 100 uM incubated for 5 days in presence of Pd-resins at 0.8 mg/ml by PrestoBlue dye based assay relative to control. It is filed as functional. As to conditions: time 5 day. A digest of the protocol: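 HCT116 seeded at 750 cells/well and grown 48 h. Medium then replaced with fresh medium with or without Pd resins (20–160 μg per well; 0.2–1.4 mg/mL). Compound added as 5 μL of a 2 mM stock in 2% DMSO/medium, incubated 5 d. PrestoBlue fluorescence read; values normalised to untreated cells within each resin dilution.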

The nature of data set [4]: Metabolic stability in rat hepatocytes assessed as intrinsic clearance at 3 uM measured per 10^6 cells by LC-MS/MS analysis. Particulars: read-out: CLH. The format is ADME, cell-based, Hepatocyte. The procedure, abridged:
(§1)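 Suspended hepatocytes (0.5 × 10⁶ cells/mL) in Williams E medium with 2 mM L-glutamine and 25 mM HEPES at 37 °C, compound added with 0.25% v/v DMSO after preincubation; aliquots quenched into methanol with internal standard at time points, centrifuged, supernatant analyzed by LC-MS/MS; two control compounds included.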

A short description of data set [5]: Metabolic stability in rat hepatocytes assessed as half life at 3 uM by LC-MS/MS analysis. It is filed as ADME, cell-based, Hepatocyte. A digest of the protocol:
as §1

Data set [6] is described as follows: Efflux ratio of apparent permeability across basolateral to apical side over apical to basolateral side in human Caco2 cells at 10 uM measured after 120 mins by LC-MS/MS analysis. The format is ADME, cell-based. As to conditions: Caco-2. The procedure, abridged:
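Caco-2 cells (P40-60) seeded at 1 × 10⁵ cells/cm² on Transwells, used on day 20; rinsed and equilibrated 40 min in HBSS pH 7.4. Compound at 10 μM in HBSS, 1% v/v DMSO, added apically (A–B) or basolaterally (B–A); 120 min at 37 °C, 5% CO₂. Lucifer yellow monitored monolayer integrity; LC-MS/MS with eight-point calibration; recovery from C₀ and both compartments.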
(Caco-2 monolayers are a common model of the intestinal barrier.)

Data set [7] is described as follows: Plasma protein binding in human at 5 uM. As to conditions: read-out: PPB (converted). The format is ADME, cell-free. The procedure, abridged: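 Binding of compound at 5 μM measured in rat and human plasma, with compound recovery determined; n = 3.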
A further data set has as its target Albumin (Homo sapiens, UniProt P02768). The data set is described as follows: Binding affinity to human plasma albumin. It is filed as ADME, cell-free.
The nature of data set [8]: Drug metabolism in PBS buffer assessed as dealkylation of parent compound causing metabolite formation at 100 uM in presence of palladium resin. The format is ADME. The procedure, abridged: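 Prodrug (100 μM in PBS, pH 7.4) shaken at 1200 rpm, 37 °C with 1 mg/mL Pd resins (30 μm). Sampled at 10, 20, 40 min, 1, 3, 6, 24 and 48 h; analyzed by reverse-phase UPLC (C18, 60 °C, UV 254 nm), products identified by retention time against authentic standards.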

The nature of data set [9]: Cmax in male Wistar Han rat at 10 mg/kg, po administered as single dose measured upto 24 hrs. The format is ADME, organism-based. Set-up: time < 24 hrs, dose 10 mg/kg, route po. As to conditions: in vivo. A digest of the protocol: (§2)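 Male jugular-vein-cannulated Wistar Han rats, 263–319 g, single dose. IV: 1 mg/kg as 2 mL/kg of 0.5 mg/mL in 5% DMSO/95% HPCD (20% w/v), not fasted. PO: 10 mg/kg as 5 mL/kg of 2 mg/mL suspension in 5% DMSO/95% tween 80/HPCD vehicle, fasted overnight. Serial cannula blood sampling 0.083/0.25–24 h (n = 3/route); parent quantified by QToF against calibration curve.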

A short description of data set [10]: Half life in male Wistar Han rat at 1 mg/kg, iv administered as single dose measured upto 24 hrs. It is filed as ADME, organism-based. Particulars: in vivo. The procedure, abridged: as §2
Data set [11] is described as follows: AUC (0 to t) in male Wistar Han rat at 1 mg/kg, iv administered as single dose measured upto 24 hrs. As to conditions: in vivo. Set-up: dose 1 mg/kg, time < 24 hrs, route iv. The format is ADME, organism-based. The procedure, abridged: as §2
A short description of data set [12]: AUC (0 to infinity) in male Wistar Han rat at 1 mg/kg, iv administered as single dose measured upto 24 hrs. As to conditions: in vivo. It is filed as ADME, organism-based. Set-up: time < 24 hrs, dose 1 mg/kg, route iv. The procedure, abridged:
as §2

Data set [13] in a line: AUC (0 to infinity) in male Wistar Han rat at 10 mg/kg, po administered as single dose measured upto 24 hrs. The format is ADME, organism-based. Particulars: in vivo. Set-up: time < 24 hrs, dose 10 mg/kg, route po. The procedure, abridged:
as §2

A short description of data set [14]: Mean residence time in male Wistar Han rat at 10 mg/kg, po administered as single dose measured upto 24 hrs. It is filed as ADME, organism-based. As to conditions: in vivo. A digest of the protocol: as §2
The nature of data set [15]: Cmax in male Wistar Han rat at 1000 mg/kg, po administered as single dose measured upto 24 hrs. The format is ADME, organism-based. Set-up: time < 24 hrs, dose 1000 mg/kg, route po. Particulars: in vivo. A digest of the protocol:
(§3)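 Single oral dose 1000 mg/kg in male and female rats, dosing volume 10 mL/kg (n = 6); animals observed 14 days with clinical checks, functional/neurobehavioral tests and body weight, necropsy on d15; exposure parameters from the toxicokinetic arm of this study.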

A short description of data set [16]: Tmax in female Wistar Han rat at 1000 mg/kg, po administered as single dose measured upto 24 hrs. The format is ADME, organism-based. As to conditions: in vivo. A digest of the protocol:
as §3

Data set [17] in a line: AUC (0 to t) in male Wistar Han rat at 1000 mg/kg, po administered as single dose measured upto 24 hrs. It is filed as ADME, organism-based. Also on record: dose 1000 mg/kg, time < 24 hrs, route po. As to conditions: in vivo. A digest of the protocol:
as §3

A short description of data set [18]: AUC (0 to t) in female Wistar Han rat at 1000 mg/kg, po administered as single dose measured upto 24 hrs. Also on record: dose 1000 mg/kg, time < 24 hrs, route po. As to conditions: in vivo. The format is ADME, organism-based. The procedure, abridged:
as §3

Data set [19] in a line: AUC (0 to infinity) in maleWistar Han rat at 1000 mg/kg, po administered as single dose measured upto 24 hrs. It is filed as ADME, organism-based. Set-up: time < 24 hrs, dose 1000 mg/kg, route po. Particulars: male, Wistar Han, in vivo. The procedure, abridged: as §3
Data set [20] in a line: AUC (0 to infinity) in female Wistar Han rat at 1000 mg/kg, po administered as single dose measured upto 24 hrs. The format is ADME, organism-based. Set-up: time < 24 hrs, dose 1000 mg/kg, route po. As to conditions: in vivo. The procedure, abridged: as §3
The nature of data set [21]: Drug metabolism in BALB/c mouse bearing HCT-116 tumor assessed as release of 5-FU in plasma at 75 to 150 mg/kg, po administered for 7 days. It is filed as ADME, organism-based. As to conditions: in vivo, 168 h, dose 75-150 mg/kg, time 7 day. A digest of the protocol:
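Same HCT116-bearing BALB/c nude mice with intratumoral Pd resins and 7-day oral dosing at 75 or 150 mg/kg; blood collected by microsampling on day 7, 2 h after administration, plasma frozen at –20 °C for analysis.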

Data set [22] can be described thus: Toxicity in female Wistar Han rat assessed as abnormal morphological changes in organs at 1000 mg/kg, po administered as single dose measured after 15 days. It is filed as organism-based. Particulars: in vivo, 360 h, time 15 day. The procedure, abridged: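 Single oral dose of 1000 mg/kg in 10 mL/kg to male and female rats (n = 6), then 14 days of observation. Mortality and morbidity checked twice daily, with clinical observations and functional/neurobehavioral tests. Body weight recorded d1, d2, d5, d8, d11 and d14. Gross necropsy on d15.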

The source made the active and inactive calls. The rule behind the calls is not given here.

Chain of Albumin (P02768 whole entry): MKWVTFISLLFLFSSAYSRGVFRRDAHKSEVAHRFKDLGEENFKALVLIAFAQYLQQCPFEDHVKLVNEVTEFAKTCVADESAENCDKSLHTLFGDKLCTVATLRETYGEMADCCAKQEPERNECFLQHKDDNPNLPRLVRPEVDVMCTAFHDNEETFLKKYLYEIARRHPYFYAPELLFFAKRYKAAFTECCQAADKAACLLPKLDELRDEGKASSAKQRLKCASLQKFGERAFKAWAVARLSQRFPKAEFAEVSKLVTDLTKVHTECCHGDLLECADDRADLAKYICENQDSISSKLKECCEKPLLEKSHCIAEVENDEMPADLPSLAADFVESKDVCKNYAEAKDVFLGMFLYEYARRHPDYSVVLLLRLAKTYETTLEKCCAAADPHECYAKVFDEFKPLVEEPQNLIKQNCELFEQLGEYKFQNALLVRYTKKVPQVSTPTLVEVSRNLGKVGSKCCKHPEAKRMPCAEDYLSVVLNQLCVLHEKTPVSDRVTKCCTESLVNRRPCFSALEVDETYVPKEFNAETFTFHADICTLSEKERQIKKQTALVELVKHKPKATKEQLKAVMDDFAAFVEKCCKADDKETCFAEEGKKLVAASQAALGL

As to `C#CCOc1ncc(F)c(OCC#C)n1`, the Drug metabolism result in data set [1] is listed as “Metabolite_Notdetected”; in [8] it was “Metabolite_Detected”; in data set [21] it was “Metabolite_Detected”. For the same molecule, the outcome in the data set with HCT-116 [2] was Active. Further, the Activity with HCT-116 [3] is listed as 7%; on Albumin it was 10%; in data set [22], “Non-Toxic”. Further, the hepatocyte CLint at 3 µM in [4] was 3.31 µL/min/1e6 cells. Also, in [5], the half-life – broadly, the time in which the quantity being followed falls by half – at 3 µM came out at 6.97 h. Further, the efflux ratio (usually the permeability from basolateral to apical divided by that in the opposite direction, in the common usage) at 2 h, 10 µM in data set [6] is 1.38. Moreover, the fraction unbound at 5 µM in data set [7] was 0.142. Moreover, the values for the Cmax in data set [9] and in [15] were 3610 ng/mL and 84700 ng/mL, respectively. In data set [10], this molecule had a half-life of 0.497 h. In addition, the AUC(0-t) (commonly the area under the concentration-time curve up to a stated or last time point) at 24 h in data set [11] was 0.324 µg·h/mL; in [17] it was 1590 µg·h/mL; in data set [18], 1210 µg·h/mL. Besides, the AUC(0-inf) (usually total exposure, with the tail of the curve extrapolated) in data set [12] amounted to 0.33 µg·h/mL; in data set [13], 6.19 µg·h/mL; in data set [19], 2610 µg·h/mL; in data set [20] it was 1470 µg·h/mL. Moreover, the MRT – broadly, a mean duration of stay, worked out from the concentration-time curve – in data set [14] is 1.86 h. In addition, the Tmax – broadly, the time at which the peak concentration occurs – in [16] is 4 h.
